Source: PubChem
Apaf1 inhib: inhibitors of human Apaf-1 apoptosome; reconstituted apoptosome caspase-3 activity, DEVD-Rh110 fluorescence; 330,000 compounds, 0.71% hits; inhibition, % at 20 µM; active means inhibition of at least 40% at 20 µM;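 further: plate controls were DMSO wells for no effect and DEVD-CHO caspase inhibitor wells for full effect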
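Assay system: Apoptosome proteins | Medium: pH 7.5 Hepes buffer with CHAPS, BSA, DTT | Also added: Cytochrome c and DEVD-Rh110 substrate | Times: 30 min plus 50 min, RT | Detection: Rhodamine 110 fluorescence at Ex 480/Em 540 nm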
SENP6 block: SENP6 protease inhibition. AID 2599. Q9GZR1. Recombinant SENP6 catalytic domain, aminoluciferin luminescence. 330,000 compounds, 1.8% hits. inhibition, % at 10 µM;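 active means inhibition above about 50% at the single tested dose, limit read from the data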;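 further: plate controls were DMSO wells with enzyme for no effect and DMSO wells lacking enzyme for full effect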
UBC13 polyUb: blocks human UBC13 polyubiquitin chain formation. P61088. TR-FRET. inhibition, % at 20 µM. 330,000 compounds, 0.47% hits. AID 485273; in the data active means inhibition above about 45%, passing the limit was not always enough
Target sequence (P61088 whole entry, looked up): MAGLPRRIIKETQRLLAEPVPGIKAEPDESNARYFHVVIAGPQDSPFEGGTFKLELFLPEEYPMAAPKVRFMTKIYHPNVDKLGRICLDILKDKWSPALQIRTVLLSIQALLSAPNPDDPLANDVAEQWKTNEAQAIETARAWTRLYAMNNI
SENP8 block-1: blocks human SENP8 cleavage of Nedd8 substrate; Q96LD8; recombinant SENP8, Nedd8 substrate fluorescence; inhibition, % at 20 µM; 360,000 compounds, 0.64% hits; in the data active means inhibition mostly above about 40%, no sharp cut-off; inactive means mostly below about 27%
Target sequence (Q96LD8 whole entry, looked up): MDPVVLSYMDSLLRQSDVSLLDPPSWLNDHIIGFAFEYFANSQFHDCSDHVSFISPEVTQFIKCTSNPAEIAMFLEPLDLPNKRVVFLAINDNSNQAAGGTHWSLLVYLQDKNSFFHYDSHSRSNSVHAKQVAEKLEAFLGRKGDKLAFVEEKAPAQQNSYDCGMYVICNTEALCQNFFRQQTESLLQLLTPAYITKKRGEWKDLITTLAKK
SENP7 inh: SENP7 protease inhibition; 330,000 compounds, 1.5% hits; Q9BQF6; inhibition, % at 5 µM; recombinant SENP7, Z-RLRGG-aminoluciferin luminescence, 40 min;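 active means inhibition above about 50% at the single test dose, limit read from the data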;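 further: plate controls were DMSO with enzyme for no effect and no enzyme buffer wells for full effect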
Target sequence (Q9BQF6 706-1050 limits assumed): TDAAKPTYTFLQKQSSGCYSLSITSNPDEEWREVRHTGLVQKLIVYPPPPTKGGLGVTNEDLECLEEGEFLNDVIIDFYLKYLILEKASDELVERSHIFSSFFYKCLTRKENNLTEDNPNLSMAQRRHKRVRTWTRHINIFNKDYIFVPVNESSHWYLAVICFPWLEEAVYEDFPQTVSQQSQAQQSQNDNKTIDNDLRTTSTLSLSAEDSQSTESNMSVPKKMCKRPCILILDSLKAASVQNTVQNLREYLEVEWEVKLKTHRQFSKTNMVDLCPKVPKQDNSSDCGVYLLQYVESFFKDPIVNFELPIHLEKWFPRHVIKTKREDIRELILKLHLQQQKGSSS
SENP8 block-2: blocks the human protease SENP8; AID 2540; purified SENP8, Z-RLRGG-aminoluciferin cleavage, luminescence; 330,000 compounds, 1.2% hits; inhibition, % at 10 µM; Q96LD8; in the data active means inhibition above about 50%
SENP8 confirm: human SENP8 inhibition, confirmed | 6,200 compounds, 40% hits | Recombinant SENP8, Z-RLRGG-aminoluciferin luminescence, 60 min | shares compounds with SENP7 inh | inhibition, % at 12.5 µM | AID 488912;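 active means mean inhibition across replicates above about 50%, limit read from the data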
SENP6 conf: human SENP6 inhibition, confirmed. shares compounds with SENP7 inh. 6,200 compounds, 58% hits. inhibition, % at 12.5 µM. AID 488915. recombinant SENP6, Z-RLRGG-aminoluciferin luminescence
SENP7 conf: human SENP7 inhibition, confirmed. shares compounds with SENP7 inh. 6,200 compounds, 69% hits. inhibition, % at 12.5 µM. recombinant SENP7, Z-RLRGG-aminoluciferin luminescence, 40 min
Casp3 select: selectivity test for SENP inhibitors: human caspase-3 inhibition | 6,200 compounds, 60% hits | purified caspase-3, Z-DEVD-aminoluciferin luminescence, 60 min | AID 488918 | shares compounds with SENP7 inh | inhibition, % at 12.5 µM;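 active means mean inhibition above about 50%, limit read from the data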;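 further: plate controls were enzyme with DMSO for no effect and wells without caspase-3 for full effect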
Luc interf: luminescence interference (SENP counter-screen) | shares compounds with SENP7 inh | Pre-incubated SENP8/Z-RLRGG-aminoluciferin, luciferase luminescence interference | inhibition, % at 12.5 µM | 6,200 compounds, 39% hits | AID 488919;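 active means mean inhibition above about 50% when retested at one dose, limit read from the data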;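 further: plate controls were DMSO wells with completed reaction for no effect and substrate without enzyme for full effect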
An asterisk follows results filed as active; ? = inconclusive; . = no result shown. Shown are actives, neighbours in structure and some others; about 3.1% of the full set was active somewhere.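 How the source made its calls, unless noted: active means mean inhibition above about 50% in the one-dose retest (limit read from the data); inactive means the rest.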

SMILES	Apaf1 inhib	SENP6 block	UBC13 polyUb	SENP8 block-1	SENP7 inh	SENP8 block-2	SENP8 confirm	SENP6 conf	SENP7 conf	Casp3 select	Luc interf
Cc1ccc(/C=N/Nc2ccc3ccccc3n2)o1	-2.1	78.7*	-9.9	-457.4	88.3*	85.0*	92.8*	92.8*	100.0*	91.7*	85.1*
CN=C1S/C(=C\c2ccc(SC)cc2)C(=O)N1C	17.0	70.0*	-0.6	-146.7	62.4*	62.2*	69.1*	67.1*	84.3*	64.6*	46.7
O=c1c2ccccc2ncn1Cc1ccc(Cl)c(Cl)c1	5.1	-4.2	5.2	6.1	3.9	-0.2	.	.	.	.	.
Cc1nc2sccn2c(=O)c1S(=O)(=O)N1CCN(c2ccccc2)CC1	1.5	-10.5	-11.1	16.8	-2.8	-0.7	.	.	.	.	.
CN(C)c1nn(C(=O)Nc2ccc(Cl)cc2Cl)cc1-c1ccccc1	1.4	3.8	8.4	8.2	101.1*	3.1	-13.0	-7.9	-2.8	-0.5	-8.5
CCOc1ccc(NC(=O)CC2Nc3ccccc3NC2=O)cc1 (stereo not drawn)	-3.8	11.4	5.3	-50.5	6.7	4.0	.	.	.	.	.
C=C(C)COc1ccc(-c2ncncc2-c2ccccc2OC)c(O)c1	23.2	1.7	6.5	12.4	-6.1	84.6*	-1.5	6.0	1.8	0.5	1.1
Cc1cccc(/C=N/Nc2ccc3ccccc3n2)c1	15.5	91.9*	15.3	-406.8	5.2	96.1*	-5.6	100.7*	104.0*	98.2*	75.2*
Cc1ccc(S(=O)(=O)N2[C@@H](CO)CO[C@H]2CC(=O)c2cccs2)cc1	.	.	.	15.7	.	.	.	.	.	.	.
COc1ccc2nc(SCC(C)=O)c(C#N)cc2c1	2.7	69.5*	-187.8	-52.2	60.1*	60.9*	0.3	71.9*	92.0*	72.5*	51.6*
O=C(NN=C1CCCC1)c1n[nH]c2c1CCC2	-1.1	-2.9	1.9	9.8	8.1	2.8	.	.	.	.	.
N#Cc1c(NC(=O)CSc2nc(N)cc(=O)[nH]2)sc2c1CCCCCC2	1.3	-23.9	4.2	18.8	1.2	-5.7	.	.	.	.	.
O=C(O)c1cccc(Nc2ccnc(Nc3cccc(C(=O)O)c3)n2)c1	-0.8	93.6*	4.1	19.4	97.6*	90.2*	96.5*	98.0*	101.9*	95.1*	77.1*
COc1cccc2cc(-c3nc4ccccc4[nH]3)c(=O)oc12	-7.2	49.8	-19.4	-290.5	59.0*	34.6	16.0	14.7	20.4	36.3	19.3
COc1ccc(N/C=C\C(=O)c2ccc(C)cc2)cc1OC	13.1	-0.9	-7.9	-18.1	-17.4	-9.6	.	.	.	.	.
Cc1ccccc1NC(=O)c1ccc2c(c1)N(C)CCS2	5.6	33.4	12.2	-395.9	8.2	15.0	.	.	.	.	.
Cc1cc2c(cc1C)-n1nnnc1C(N1CCN(c3ccccn3)CC1)C(c1ccc3c(c1)OCO3)=N2 (stereo not drawn)	.	.	.	-99.2	.	.	.	.	.	.	.
O=C(Nc1ccc(C#Cc2ccccc2)cc1)C1CC1	-6.7	46.9	1.6	7.6	68.4*	25.8	9.4	40.1	63.6*	26.0	4.6
Cc1cccc(N/C=C/C(=O)c2ccc(Cl)cc2)c1	-0.7	73.0*	-5.0	-146.5	89.5*	66.2*	17.6	20.0	22.5	46.4	6.8
COc1ccc(OCCN2C(=O)c3ccccc3C2=O)cc1	2.8	25.2	11.9	10.2	13.3	5.6	.	.	.	.	.
CCCCn1nnnc1C(c1ccccc1)N1CCN(c2cccc(C)c2C)CC1 (stereo not drawn)	.	.	.	2.8	.	.	.	.	.	.	.
Oc1ccccc1-c1cc(-c2cccc(F)c2)n[nH]1	9.2	92.9*	14.2	9.5	88.0*	88.3*	95.0*	95.1*	100.1*	64.4*	73.6*
Nc1[nH]c(C(=O)c2ccccc2)c(-c2ccccc2C(F)(F)F)c1C(=O)NCc1ccc(F)cc1	.	.	.	4.8	.	.	.	.	.	.	.
COc1ccc(C(=O)N=c2nc3ccccn3s2)cc1	1.2	95.2*	-1.7	21.8	98.0*	89.7*	88.1*	90.8*	95.8*	81.7*	35.9
CCSC1=N/C(=C\c2ccc(-c3ccccc3[N+](=O)[O-])o2)C(=O)S1	27.5	50.4*	-77.6	6.4	28.4	12.9	5.1	4.5	3.6	6.0	2.6
SMILES	Apaf1 inhib	SENP6 block	UBC13 polyUb	SENP8 block-1	SENP7 inh	SENP8 block-2	SENP8 confirm	SENP6 conf	SENP7 conf	Casp3 select	Luc interf
COc1ccc(-c2noc(-c3ccccc3-c3ccccc3)n2)cc1	-0.7	-6.3	4.5	19.4	-4.0	1.1	.	.	.	.	.
Cc1cccc(C)c1N1C(=O)c2ccccc2NC(=O)C1C(=O)NCCc1ccccc1F (stereo not drawn)	.	.	.	-21.6	.	.	.	.	.	.	.
CN(Cc1ccc(Cl)cc1)C(CCc1ccccc1)C(=O)NC1CCCCC1 (stereo not drawn)	.	.	.	10.6	.	.	.	.	.	.	.
COc1cccc(C=Nc2cccc3c(=O)[nH][nH]c(=O)c23)c1O	-3.3	67.1*	2.4	-36.4	93.1*	64.6*	9.8	15.3	9.1	30.1	15.4
O=C(Nc1nc2c(F)cccc2s1)c1ccc([N+](=O)[O-])o1	4.1	70.6*	-25.8	3.9	23.0	42.6	-25.6	-18.7	-9.6	-2.9	-6.8
CN1C(=O)/C(=C/c2ccc(C(=O)Nc3ccc(O)cc3C(=O)O)cc2)SC1=S	34.8	92.7*	-38.1	25.7	60.0*	95.9*	61.7*	96.6*	70.0*	98.3*	29.0
N/C(=N\OC(=O)c1ccccc1Cl)c1ccccn1	-13.1	96.0*	1.1	5.6	100.5*	93.1*	97.3*	97.9*	102.5*	98.4*	96.9*
CCC/C=N/Nc1nc2ccccc2s1	-2.4	5.0	-0.3	3.7	39.4	46.8	.	.	.	.	.
CN(Cc1ccccc1)C(=O)C(=O)c1ccccc1	.	.	.	12.7	.	.	.	.	.	.	.
O=C(Nc1cccnc1)c1cc(-c2ccccc2O)on1	-23.0	7.6	4.0	9.8	95.6*	88.4*	72.8*	72.4*	98.8*	91.0*	89.3*
COc1cccc(C(=O)COc2ccc(NC(=O)c3cccs3)cc2)c1	7.2	-7.8	-8.0	11.2	-16.1	-18.1	.	.	.	.	.
CCn1ccc(C(=O)Nc2ccccc2Cl)n1	-2.9	52.9*	?	18.1	50.5*	14.7	34.1	37.9	75.6*	72.1*	56.4*
COc1cc(C)c(C(=O)Oc2cc(C)c(C(=O)O)c(O)c2)c(O)c1	5.2	55.5*	-14.3	33.5	-2.7	55.4*	42.1	34.8	63.6*	22.1	58.9*
CCOC(=O)C1(C)CCCN(C(=O)c2ccc(OC(F)F)cc2)C1 (stereo not drawn)	.	.	.	12.4	.	.	.	.	.	.	.
